# ChEMBL document CHEMBL4261600 (Eur J Med Chem, 2018)
# Columns and labels:
# [1] = target: Serine/threonine-protein kinase 4 (Homo sapiens) (UniProt Q13043); assay: Binding affinity to wild-type human full length MST1 (M1 to F487 residues) expressed in bacterial expression system assessed as remaining unbound target protein level at 1000 nM by Kinomescan method relative to control
# Procedure, shortened: (§1)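 KINOMEscan competition binding profile across a panel of 468 kinases and mutants, with the inhibitor tested at a single concentration of 1 μM. Binding is reported as percent of control, meaning signal relative to a DMSO control.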
# [2] = target: Cytoplasmic tyrosine-protein kinase BMX (Homo sapiens) (UniProt P51813); assay: Binding affinity to wild-type human full length BMX (M1 to H675 residues) expressed in bacterial expression system assessed as remaining unbound target protein level at 1000 nM by Kinomescan method relative to control
# Procedure, shortened: (§2)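 Single-point competition binding screen across a panel of 468 kinases and mutants, with the inhibitor at 1 μM. Binding is read out as percent of a DMSO control, and targets below 1 percent control were classed as strong binders.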
# [3] = target: Epidermal growth factor receptor (Homo sapiens) (UniProt P00533); assay: Binding affinity to human partial length EGFR E746-A750del mutant expressed in bacterial expression system assessed as remaining unbound target protein level at 1000 nM by Kinomescan method relative to control
# Procedure, shortened: (§3)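 KINOMEscan competition-binding profiling across the panel of 468 kinases and mutants, with inhibitor tested at 1 μM. Binding is expressed as percent of control, with DMSO as the reference control.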
# [4] = target: Ribosomal protein S6 kinase alpha-2 (Homo sapiens) (UniProt Q15349); assay: Binding affinity to wild-type human partial length C-terminal RSK3 kinase domain 2 (V403 to K700 residues) expressed in bacterial expression system assessed as remaining unbound target protein level at 1000 nM by Kinomescan method relative to control
# Procedure, shortened: (§4)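 Profiled in a KINOMEscan binding panel with the inhibitor at a single concentration of 1 μM. Binding to each kinase was read out as percent of control, relative to a DMSO control. Strong binders were defined as those with a percent control value below 1.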
# [5] = Oral bioavailability in mouse at 10 mg/kg by LC-MS/MS analysis; format: ADME, organism-based; details: in vivo
# [6] = target: Cyclin-dependent kinase 15 (Homo sapiens) (UniProt Q96Q40); assay: Binding affinity to wild-type human full length PFTAIRE2 (M1 to W384 residues) expressed in bacterial expression system assessed as remaining unbound target protein level at 1000 nM by Kinomescan method relative to control; procedure, shortened: as §1
# [7] = target: Mitogen-activated protein kinase 10 (Homo sapiens) (UniProt P53779); assay: Binding affinity to wild-type human partial length JNK3 (V28 to Q422 residues) expressed in mammalian expression system assessed as remaining unbound target protein level at 1000 nM by Kinomescan method relative to control
# Procedure, shortened: (§5)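 KINOMEscan binding panel of 468 kinases/mutants. Inhibitor was tested at a single concentration of 1 μM. Binding is reported as percent of control, defined relative to a DMSO control.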
# [8] = target: Ephrin type-A receptor 3 (Homo sapiens) (UniProt P29320); assay: Binding affinity to wild-type human partial length EPHA3 (D604 to K889 residues) expressed in bacterial expression system assessed as remaining unbound target protein level at 1000 nM by Kinomescan method relative to control; procedure, shortened: as §5
# [9] = target: Tyrosine-protein kinase TXK (Homo sapiens) (UniProt P42681); assay: Binding affinity to wild-type human partial length TXK (L238 to W527 residues) expressed in bacterial expression system assessed as remaining unbound target protein level at 1000 nM by Kinomescan method relative to control
# [10] = system: Tyrosine-protein kinase ABL1 (Homo sapiens), P00519 [H396P]; assay: Binding affinity to human non-phosphorylated ABL1 H396P mutant (S229 to K512 residues) expressed in mammalian expression system assessed as remaining unbound target protein level at 1000 nM by Kinomescan method relative to control; procedure, shortened: as §3
# [11] = target: Myosin light chain kinase, smooth muscle (Homo sapiens) (UniProt Q15746); assay: Binding affinity to wild-type human full length MYLK (M854 to E1845 residues) expressed in mammalian expression system assessed as remaining unbound target protein level at 1000 nM by Kinomescan method relative to control; procedure, shortened: as §1
# [12] = target: Receptor-interacting serine/threonine-protein kinase 1 (Homo sapiens) (UniProt Q13546); assay: Binding affinity to wild-type human partial length RIPK1 (M1 to K305 residues) expressed in bacterial expression system assessed as remaining unbound target protein level at 1000 nM by Kinomescan method relative to control
# MV4-11 = assay: Antiproliferative activity against human MV4-11 cells after 72 hrs by Celltiter-Glo assay; format: functional; details: MV4-11, 72 h
# Procedure, shortened: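 Cells seeded at 3000/well in 96-well plates, exposed to serially diluted compound for 72 h at 37 °C, 5% CO2. Viability read by CellTiter-Glo luminescence and normalized to DMSO control. GI50 derived from curve fit, mean of three independent measurements. Culture media: DMEM/10% FBS for adherent lines; IMDM for MV4-11 and MEC-1/2; RPMI 1640 for suspension lines and CHL.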
# [13] = target: LIM domain kinase 1 (Homo sapiens) (UniProt P53667); assay: Binding affinity to wild-type human full length LIMK1 (M1 to D647 residues) expressed in bacterial expression system assessed as remaining unbound target protein level at 1000 nM by Kinomescan method relative to control; procedure, shortened: as §2
# [14] = AUC (0 to t) in Sprague-Dawley rat at 3 mg/kg, iv by LC-MS/MS analysis; format: ADME, organism-based; details: in vivo
# Procedure, shortened: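 Non-compartmental PK. Male SD rats 190-210 g, mice and beagle dogs acclimatized one week, fasted 12 h with water, split into iv and po groups (mice 48, rats 6, dogs 6). iv 3/3/2 mg/kg (mice/rats/dogs); po 10/20/10 mg/kg; vehicle DMSO in 5% glucose water. Blood at 2 or 5 to 720 min; plasma protein-precipitated with methanol, caffeine internal standard, LC-MS/MS.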
# [15] = system: Phosphatidylinositol 4,5-bisphosphate 3-kinase catalytic subunit alpha isoform (Homo sapiens), P42336 [C420R]; assay: Binding affinity to human partial length PIK3CA C420R mutant (R108 to N1068 residues) expressed in mammalian expression system assessed as remaining unbound target protein level at 1000 nM by Kinomescan method relative to control; procedure, shortened: as §3
# [16] = target: Epidermal growth factor receptor (Homo sapiens) (UniProt P00533); assay: Binding affinity to human partial length EGFR S752-I759del mutant expressed in bacterial expression system assessed as remaining unbound target protein level at 1000 nM by Kinomescan method relative to control; procedure, shortened: as §3
# [17] = target: Serine/threonine-protein kinase BRSK1 (Homo sapiens) (UniProt Q8TDC3); assay: Binding affinity to wild-type human partial length BRSK1 (M1 to E754 residues) expressed in bacterial expression system assessed as remaining unbound target protein level at 1000 nM by Kinomescan method relative to control; procedure, shortened: as §4
# [18] = target: Protein kinase C epsilon type (Homo sapiens) (UniProt Q02156); assay: Binding affinity to wild-type human partial length PRKCE (A378 to P737 residues) expressed in mammalian expression system assessed as remaining unbound target protein level at 1000 nM by Kinomescan method relative to control
# Sequence of Epidermal growth factor receptor (Homo sapiens) (P00533 whole entry, the tested form may be a part): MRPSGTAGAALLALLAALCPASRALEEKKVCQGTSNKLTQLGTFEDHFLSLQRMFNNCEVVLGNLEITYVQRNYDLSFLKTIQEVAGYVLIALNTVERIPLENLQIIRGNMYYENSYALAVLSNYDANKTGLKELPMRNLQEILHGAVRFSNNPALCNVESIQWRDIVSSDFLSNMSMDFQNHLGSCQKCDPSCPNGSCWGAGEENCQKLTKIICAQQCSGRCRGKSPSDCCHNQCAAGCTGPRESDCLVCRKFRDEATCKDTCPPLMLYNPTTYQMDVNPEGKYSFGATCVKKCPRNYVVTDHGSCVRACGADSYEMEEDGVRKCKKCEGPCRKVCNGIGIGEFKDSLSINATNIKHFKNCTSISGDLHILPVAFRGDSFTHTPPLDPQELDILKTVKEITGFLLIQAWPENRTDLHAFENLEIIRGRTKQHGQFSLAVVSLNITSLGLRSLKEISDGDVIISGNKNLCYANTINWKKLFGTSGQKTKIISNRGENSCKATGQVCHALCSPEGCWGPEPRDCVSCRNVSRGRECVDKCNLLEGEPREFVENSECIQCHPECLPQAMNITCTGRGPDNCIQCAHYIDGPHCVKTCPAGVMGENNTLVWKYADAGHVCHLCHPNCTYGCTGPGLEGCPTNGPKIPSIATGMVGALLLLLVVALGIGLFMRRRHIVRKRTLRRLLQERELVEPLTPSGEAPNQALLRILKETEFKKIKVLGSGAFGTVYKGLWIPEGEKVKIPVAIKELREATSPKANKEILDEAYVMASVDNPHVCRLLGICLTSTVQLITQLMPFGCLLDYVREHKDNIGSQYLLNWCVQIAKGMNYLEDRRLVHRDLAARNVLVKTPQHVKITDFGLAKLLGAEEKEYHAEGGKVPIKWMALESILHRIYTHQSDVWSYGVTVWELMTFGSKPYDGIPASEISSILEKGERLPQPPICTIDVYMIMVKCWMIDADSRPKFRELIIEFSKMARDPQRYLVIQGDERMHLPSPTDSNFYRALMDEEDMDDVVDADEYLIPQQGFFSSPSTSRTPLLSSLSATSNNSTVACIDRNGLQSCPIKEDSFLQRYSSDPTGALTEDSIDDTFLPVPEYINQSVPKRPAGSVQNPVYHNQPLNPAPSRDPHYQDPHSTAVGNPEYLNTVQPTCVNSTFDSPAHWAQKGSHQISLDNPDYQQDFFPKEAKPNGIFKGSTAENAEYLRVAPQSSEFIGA
# Sequence of Ephrin type-A receptor 3 (Homo sapiens) (P29320 whole entry, the tested form may be a part): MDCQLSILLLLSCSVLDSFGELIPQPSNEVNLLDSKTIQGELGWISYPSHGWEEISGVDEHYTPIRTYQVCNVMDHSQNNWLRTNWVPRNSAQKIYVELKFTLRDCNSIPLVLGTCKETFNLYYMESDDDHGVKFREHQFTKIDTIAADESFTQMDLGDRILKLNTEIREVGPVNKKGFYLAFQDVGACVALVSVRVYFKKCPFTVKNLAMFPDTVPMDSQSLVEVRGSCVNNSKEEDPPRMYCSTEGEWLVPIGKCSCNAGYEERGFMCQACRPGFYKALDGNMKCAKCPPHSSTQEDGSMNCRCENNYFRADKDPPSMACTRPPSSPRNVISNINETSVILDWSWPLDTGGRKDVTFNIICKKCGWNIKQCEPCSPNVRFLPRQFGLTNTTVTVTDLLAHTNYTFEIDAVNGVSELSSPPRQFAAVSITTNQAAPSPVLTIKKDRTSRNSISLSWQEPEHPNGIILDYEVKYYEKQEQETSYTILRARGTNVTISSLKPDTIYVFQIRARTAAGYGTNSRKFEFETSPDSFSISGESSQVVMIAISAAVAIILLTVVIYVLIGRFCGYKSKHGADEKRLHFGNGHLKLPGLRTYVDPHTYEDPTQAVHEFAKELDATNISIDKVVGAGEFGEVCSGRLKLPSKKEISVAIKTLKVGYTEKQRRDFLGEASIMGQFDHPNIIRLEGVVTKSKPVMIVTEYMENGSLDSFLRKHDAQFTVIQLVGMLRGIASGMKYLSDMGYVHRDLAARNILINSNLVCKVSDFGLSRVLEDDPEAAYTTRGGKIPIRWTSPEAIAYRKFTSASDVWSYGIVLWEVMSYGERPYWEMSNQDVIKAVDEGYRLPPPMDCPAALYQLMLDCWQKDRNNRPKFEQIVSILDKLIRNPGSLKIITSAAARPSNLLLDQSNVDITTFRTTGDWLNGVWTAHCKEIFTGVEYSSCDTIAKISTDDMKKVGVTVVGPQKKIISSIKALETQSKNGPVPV
# Sequence of Myosin light chain kinase, smooth muscle (Homo sapiens) (Q15746 whole entry, the tested form may be a part): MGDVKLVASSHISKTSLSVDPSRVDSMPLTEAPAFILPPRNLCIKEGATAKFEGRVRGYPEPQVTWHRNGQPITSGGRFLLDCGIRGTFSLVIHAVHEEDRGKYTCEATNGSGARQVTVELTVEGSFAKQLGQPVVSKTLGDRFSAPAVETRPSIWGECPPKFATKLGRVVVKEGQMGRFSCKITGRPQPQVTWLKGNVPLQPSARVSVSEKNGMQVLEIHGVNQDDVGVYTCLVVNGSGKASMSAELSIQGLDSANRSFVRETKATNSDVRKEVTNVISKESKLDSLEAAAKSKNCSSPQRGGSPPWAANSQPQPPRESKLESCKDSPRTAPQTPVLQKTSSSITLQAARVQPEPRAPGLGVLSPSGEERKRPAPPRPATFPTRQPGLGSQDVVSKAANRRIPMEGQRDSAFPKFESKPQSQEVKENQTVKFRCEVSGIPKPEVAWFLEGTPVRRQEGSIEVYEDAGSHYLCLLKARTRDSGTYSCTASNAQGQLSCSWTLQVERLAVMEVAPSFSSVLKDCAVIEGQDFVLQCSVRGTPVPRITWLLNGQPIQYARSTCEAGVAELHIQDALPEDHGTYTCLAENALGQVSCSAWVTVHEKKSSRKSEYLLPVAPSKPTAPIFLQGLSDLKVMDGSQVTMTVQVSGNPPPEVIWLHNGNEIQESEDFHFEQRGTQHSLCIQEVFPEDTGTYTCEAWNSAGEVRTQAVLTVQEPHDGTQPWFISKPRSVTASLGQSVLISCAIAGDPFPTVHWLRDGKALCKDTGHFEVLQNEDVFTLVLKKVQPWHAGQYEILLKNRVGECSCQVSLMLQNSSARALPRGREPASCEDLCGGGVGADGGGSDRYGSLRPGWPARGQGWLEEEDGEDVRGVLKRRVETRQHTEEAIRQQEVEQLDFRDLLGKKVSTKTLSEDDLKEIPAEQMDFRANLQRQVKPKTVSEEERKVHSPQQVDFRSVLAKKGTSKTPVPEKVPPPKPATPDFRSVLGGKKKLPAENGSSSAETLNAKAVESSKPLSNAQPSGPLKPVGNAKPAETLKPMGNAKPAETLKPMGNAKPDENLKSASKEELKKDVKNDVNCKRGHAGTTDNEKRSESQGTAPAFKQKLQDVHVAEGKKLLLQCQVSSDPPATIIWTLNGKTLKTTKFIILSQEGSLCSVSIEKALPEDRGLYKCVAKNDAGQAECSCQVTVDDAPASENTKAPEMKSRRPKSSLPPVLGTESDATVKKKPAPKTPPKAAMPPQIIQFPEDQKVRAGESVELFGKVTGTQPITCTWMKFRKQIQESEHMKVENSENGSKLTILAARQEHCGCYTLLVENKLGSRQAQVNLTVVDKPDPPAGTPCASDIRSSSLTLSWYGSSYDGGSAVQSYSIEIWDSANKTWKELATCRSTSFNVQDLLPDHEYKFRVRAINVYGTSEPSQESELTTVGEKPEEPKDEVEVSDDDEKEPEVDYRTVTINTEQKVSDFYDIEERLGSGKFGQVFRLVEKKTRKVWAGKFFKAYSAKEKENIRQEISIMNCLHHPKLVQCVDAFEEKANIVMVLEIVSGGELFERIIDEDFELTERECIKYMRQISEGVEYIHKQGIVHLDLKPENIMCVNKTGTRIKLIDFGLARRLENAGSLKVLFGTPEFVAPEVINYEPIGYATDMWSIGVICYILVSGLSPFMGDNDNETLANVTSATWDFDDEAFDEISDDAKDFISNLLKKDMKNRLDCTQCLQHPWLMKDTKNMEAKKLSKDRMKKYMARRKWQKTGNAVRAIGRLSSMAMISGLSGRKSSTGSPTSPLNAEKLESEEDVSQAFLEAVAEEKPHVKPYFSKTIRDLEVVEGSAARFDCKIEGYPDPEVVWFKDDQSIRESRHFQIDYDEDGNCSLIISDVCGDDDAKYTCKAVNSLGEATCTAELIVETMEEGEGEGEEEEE
# Sequence of Mitogen-activated protein kinase 10 (Homo sapiens) (P53779 whole entry, the tested form may be a part): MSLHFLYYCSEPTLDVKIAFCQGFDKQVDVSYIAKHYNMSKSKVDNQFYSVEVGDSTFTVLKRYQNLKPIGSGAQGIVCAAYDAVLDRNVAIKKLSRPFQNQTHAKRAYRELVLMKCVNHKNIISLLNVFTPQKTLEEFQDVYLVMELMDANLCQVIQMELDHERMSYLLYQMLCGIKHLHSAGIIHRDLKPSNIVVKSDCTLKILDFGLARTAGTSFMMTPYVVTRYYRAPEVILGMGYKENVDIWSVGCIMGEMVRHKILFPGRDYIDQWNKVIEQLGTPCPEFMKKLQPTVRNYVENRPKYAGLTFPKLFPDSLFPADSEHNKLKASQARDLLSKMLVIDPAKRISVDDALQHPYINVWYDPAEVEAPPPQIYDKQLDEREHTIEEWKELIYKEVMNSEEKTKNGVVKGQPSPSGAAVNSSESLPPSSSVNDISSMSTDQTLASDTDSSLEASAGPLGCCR
# Sequence of Cyclin-dependent kinase 15 (Homo sapiens) (Q96Q40 whole entry, the tested form may be a part): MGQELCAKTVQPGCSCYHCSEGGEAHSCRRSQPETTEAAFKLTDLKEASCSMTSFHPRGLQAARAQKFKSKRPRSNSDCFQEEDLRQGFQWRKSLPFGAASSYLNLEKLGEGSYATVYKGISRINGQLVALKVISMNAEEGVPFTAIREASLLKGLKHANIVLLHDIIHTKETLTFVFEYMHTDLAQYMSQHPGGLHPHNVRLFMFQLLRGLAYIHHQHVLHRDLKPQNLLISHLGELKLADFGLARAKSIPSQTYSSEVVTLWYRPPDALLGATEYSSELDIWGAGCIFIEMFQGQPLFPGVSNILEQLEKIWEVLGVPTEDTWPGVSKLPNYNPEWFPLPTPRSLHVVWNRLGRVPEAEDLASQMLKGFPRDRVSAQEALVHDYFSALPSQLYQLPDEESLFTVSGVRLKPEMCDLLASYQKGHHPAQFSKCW
smiles,measurement,setting,value
COCCN[C@H]1CC[C@H](Nc2cc(-c3csc(NCC4(C#N)CCOCC4)n3)c(Cl)cn2)CC1,Activity,[1],99%
same,Activity,[2],92%
same,Activity,[3],83%
same,Activity,[4],92%
same,bioavailability,[5],45%
same,Activity,[6],66%
same,Activity,[7],7.1%
same,Activity,[8],94%
same,Activity,[9],90%
same,Activity,[10],75%
same,Activity,[11],71%
same,Activity,[12],79%
same,GI50,MV4-11,12 nM
same,Activity,[13],90%
same,AUC(0-t),[14],625 ng·h/mL
same,Activity,[15],100%
same,Activity,[16],87%
same,Activity,[17],85%
same,Activity,[18],93%
